Key:
[1] = target: T1, G-protein coupled receptor 55 (Homo sapiens, UniProt Q9Y2T6); test: Antagonist activity at human GPR55 expressed in CHO cells assessed as inhibition of lysophosphotidylinositol-induced beta-arrestin recruitment preincubated for 30 mins followed by lysophosphotidylinositol induction by beta-galactosidase reporter gene assay; format: functional, cell-based
How it was run: (§1)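 Human GPR55 PathHunter CHO cells were preincubated 30 min with compound, then stimulated with LPI (final 1 µM). After 90 min, detection reagent was added and luminescence read 60 min later. Screening was at 10 µM; full concentration-inhibition curves were run for selected compounds to give IC50.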

[2] = target: G protein-coupled receptor GPR35 (Rattus norvegicus, UniProt Q33BM1); test: Agonist activity at rat GPR35 expressed in CHO cells assessed as induction of beta-arrestin recruitment after 90 mins by beta-galactosidase reporter gene assay; format: cell-based
Sequence of G protein-coupled receptor GPR35 (Q33BM1 whole entry): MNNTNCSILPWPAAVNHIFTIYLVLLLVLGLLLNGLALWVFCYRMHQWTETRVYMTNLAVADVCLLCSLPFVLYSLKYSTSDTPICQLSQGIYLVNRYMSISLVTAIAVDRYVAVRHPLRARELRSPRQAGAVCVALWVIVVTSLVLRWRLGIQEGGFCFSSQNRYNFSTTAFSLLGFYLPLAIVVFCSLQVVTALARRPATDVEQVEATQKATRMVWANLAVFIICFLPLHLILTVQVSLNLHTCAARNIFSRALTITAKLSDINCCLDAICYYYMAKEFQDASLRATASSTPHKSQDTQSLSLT
How it was run: (§2)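 Rat GPR35 expressed by transfecting a parental CHO β-arrestin-EA line; cells seeded at 20000/well the day before. Compounds (final DMSO ≤1%) were incubated 90 min, followed by detection reagent and a luminescence read after 60 min.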

[3] = target: G-protein coupled receptor 35 (Mus musculus) (UniProt Q9ES90); test: Agonist activity at mouse GPR35 expressed in CHO cells assessed as induction of beta-arrestin recruitment at 10 uM after 90 mins by beta-galactosidase reporter gene assay; format: cell-based
Sequence of G-protein coupled receptor 35 (Mus musculus) (Q9ES90 whole entry): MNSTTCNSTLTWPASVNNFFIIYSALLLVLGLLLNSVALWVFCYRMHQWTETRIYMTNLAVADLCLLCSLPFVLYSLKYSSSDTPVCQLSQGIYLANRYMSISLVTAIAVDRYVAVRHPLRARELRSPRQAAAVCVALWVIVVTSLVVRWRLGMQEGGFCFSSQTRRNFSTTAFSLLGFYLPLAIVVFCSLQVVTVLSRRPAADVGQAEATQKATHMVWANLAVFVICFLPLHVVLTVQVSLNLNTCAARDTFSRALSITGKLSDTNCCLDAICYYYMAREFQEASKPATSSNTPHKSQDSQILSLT
How it was run: (§3)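 Mouse GPR35 introduced by transfection into a CHO β-arrestin-EA line; 20000 cells/well plated the day prior. After 90 min of compound exposure (final DMSO ≤1%), detection reagent was added and luminescence read after 60 min.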

[4] = target: G protein-coupled receptor GPR35 (Rattus norvegicus) (UniProt Q33BM1); test: Agonist activity at rat GPR35 expressed in CHO cells assessed as induction of beta-arrestin recruitment at 10 uM after 90 mins by beta-galactosidase reporter gene assay relative to zaprinast; format: cell-based; how it was run: as §2
Sequence of G protein-coupled receptor GPR35 (Rattus norvegicus) (Q33BM1 as listed by the source): as the sequence (Q33BM1 whole entry) above

[5] = target: T1, G-protein coupled receptor 55; test: Agonist activity at human GPR55 expressed in CHO cells assessed as induction of beta-arrestin recruitment at 10 uM after 90 mins by beta-galactosidase reporter gene assay relative to lysophosphotidylinositol; format: functional, cell-based
How it was run: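 Human GPR55 PathHunter CHO cells, 20000 cells/well seeded the day before, received test compound at 10 µM (final DMSO ≤1%) for 90 min. Detection reagent was then added and luminescence read after 60 min. Signal was normalized to that of 1 µM LPI.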

[6] = target: T2, G-protein coupled receptor 35 (Homo sapiens, UniProt Q9HC97); test: Agonist activity at human GPR35 expressed in CHO cells assessed as induction of beta-arrestin recruitment at 10 uM after 90 mins by beta-galactosidase reporter gene assay relative to zaprinast; format: cell-based
T2 sequence (Q9HC97 whole entry, the tested form may be a part): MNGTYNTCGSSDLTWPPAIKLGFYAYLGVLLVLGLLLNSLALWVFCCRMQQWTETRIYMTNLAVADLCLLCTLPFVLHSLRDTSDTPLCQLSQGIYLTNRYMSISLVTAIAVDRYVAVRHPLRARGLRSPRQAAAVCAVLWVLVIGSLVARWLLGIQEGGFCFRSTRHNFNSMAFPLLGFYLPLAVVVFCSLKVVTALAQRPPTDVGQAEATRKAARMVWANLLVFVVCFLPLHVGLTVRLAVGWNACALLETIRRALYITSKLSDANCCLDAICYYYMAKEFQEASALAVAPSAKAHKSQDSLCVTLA
How it was run: (§4)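 PathHunter enzyme-fragment complementation in CHO cells stably expressing β-arrestin-EA and tagged human GPR35, seeded at 20000 cells/well the day before. DMSO dilutions were further diluted 1:10 (final DMSO ≤1%). Cells were incubated 90 min, then detection reagent was added and luminescence read after 60 min.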

[7] = target: T2, G-protein coupled receptor 35; test: Agonist activity at human GPR35 expressed in CHO cells assessed as induction of beta-arrestin recruitment after 90 mins by beta-galactosidase reporter gene assay; format: cell-based; how it was run: as §4
[8] = target: G protein-coupled receptor GPR35 (Rattus norvegicus) (UniProt Q33BM1); test: Agonist activity at rat GPR35 expressed in CHO cells assessed as induction of beta-arrestin recruitment at 10 uM after 90 mins by beta-galactosidase reporter gene assay; format: cell-based; how it was run: as §2
[9] = target: T1, G-protein coupled receptor 55; test: Antagonist activity at human GPR55 expressed in CHO cells assessed as inhibition of lysophosphotidylinositol-induced beta-arrestin recruitment at 10 uM preincubated for 30 mins followed by lysophosphotidylinositol induction by beta-galactosidase reporter gene assay relative to control; format: functional, cell-based; how it was run: as §1
[10] = target: T2, G-protein coupled receptor 35; test: Agonist activity at human GPR35 expressed in CHO cells assessed as induction of beta-arrestin recruitment at 10 uM after 90 mins by beta-galactosidase reporter gene assay; format: cell-based; how it was run: as §4
[11] = target: G-protein coupled receptor 35 (Mus musculus, UniProt Q9ES90); test: Agonist activity at mouse GPR35 expressed in CHO cells assessed as induction of beta-arrestin recruitment after 90 mins by beta-galactosidase reporter gene assay; format: cell-based; how it was run: as §3
Sequence of G-protein coupled receptor 35 (Mus musculus, UniProt Q9ES90) (Q9ES90 whole entry): as the sequence (Q9ES90 whole entry) above

[12] = target: T2, G-protein coupled receptor 35; test: Agonist activity at human GPR35b expressed in CHO cells assessed as induction of beta-arrestin recruitment at 10 uM after 90 mins by beta-galactosidase reporter gene assay relative to zaprinast; format: cell-based
How it was run: (§5)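 CHO β-arrestin-EA parental line transfected with human GPR35b, seeded at 20000 cells/well the day before. Compounds in DMSO were diluted 1:10 in medium or PBS (final DMSO ≤1%). After 90 min of incubation, detection reagent was added and luminescence measured 60 min later. Screening was at 10 µM.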

[13] = target: G-protein coupled receptor 35 (Mus musculus) (UniProt Q9ES90); test: Agonist activity at mouse GPR35 expressed in CHO cells assessed as induction of beta-arrestin recruitment at 10 uM after 90 mins by beta-galactosidase reporter gene assay relative to zaprinast; format: cell-based; how it was run: as §3
[14] = target: T2, G-protein coupled receptor 35; test: Agonist activity at human GPR35b expressed in CHO cells assessed as induction of beta-arrestin recruitment after 90 mins by beta-galactosidase reporter gene assay; format: cell-based; how it was run: as §5
[15] = Inhibition of PDE (unknown origin); set-up: species or system Homo sapiens
[16] = Inhibition of chloride channel (unknown origin); set-up: species or system Homo sapiens
[17] = Stability of the compound in aceronitrile/water at pH 5.5 at 1.2 mM after 4 hrs by LC-MS analysis; format: physicochemical; settings: buffer, pH 5.5, 4 h, 1200 µM
How it was run: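 Compound dissolved at 1.20 mM in 1:1 acetonitrile/water at pH 5.5 with no added acid, base or salt; sample then analysed by LC-MS.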

[18] = Stability of the compound in aceronitrile/water at pH 8 at 1.2 mM after 2 to 4 days by LC-MS analysis in presence of ammonia and ammonium acetate; format: physicochemical; settings: buffer, pH 8, 1200 µM
How it was run: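 Solution of compound at 1.20 mM in 1:1 acetonitrile/water at pH 8.0, containing ammonia ([…]) and ammonium acetate (2 mM); sample then analysed by LC-MS.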

Homo sapiens = species on record: Homo sapiens; test: Selectivity ratio of IC50 for human GPR55 to EC50 for human GPR35
[19] = Stability of the compound in aceronitrile/water at pH 3.5 at 1.2 mM after 90 mins by LC-MS analysis in presence of acetic acid and ammonium acetate; format: physicochemical; settings: buffer, pH 3.5, 1.5 h, 1200 µM
How it was run: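 Compound prepared at 1.20 mM in 1:1 acetonitrile/water adjusted to pH 3.5, containing acetic acid (300 mM) and ammonium acetate (2 mM); sample then analysed by LC-MS.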

[20] = target: Neuronal acetylcholine receptor subunit alpha-7 (Homo sapiens, UniProt P36544); test: Inhibition of alpha7 nAChR (unknown origin)
Sequence of Neuronal acetylcholine receptor subunit alpha-7 (P36544 whole entry): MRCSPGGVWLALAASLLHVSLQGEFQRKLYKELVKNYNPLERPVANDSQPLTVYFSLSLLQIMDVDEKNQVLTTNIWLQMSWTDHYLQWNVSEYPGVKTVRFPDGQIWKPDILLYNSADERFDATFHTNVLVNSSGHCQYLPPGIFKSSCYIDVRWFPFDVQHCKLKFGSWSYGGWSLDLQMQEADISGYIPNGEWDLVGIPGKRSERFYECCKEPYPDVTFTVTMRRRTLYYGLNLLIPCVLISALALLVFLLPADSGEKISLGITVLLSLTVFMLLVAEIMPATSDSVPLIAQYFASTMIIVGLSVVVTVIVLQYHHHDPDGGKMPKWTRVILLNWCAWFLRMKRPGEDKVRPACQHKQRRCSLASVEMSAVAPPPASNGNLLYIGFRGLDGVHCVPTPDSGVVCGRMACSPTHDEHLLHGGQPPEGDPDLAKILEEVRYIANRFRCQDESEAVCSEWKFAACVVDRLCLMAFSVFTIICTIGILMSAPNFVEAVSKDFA

[21] = target: GABA-A receptor; agonist GABA site; test: Inhibition of GABAA receptor (unknown origin); format: protein-complex assay, Homo sapiens
[22] = target: Glutamate [NMDA] receptor; test: Inhibition of NMDA receptor (unknown origin); set-up: species or system Homo sapiens
[23] = Inhibition of AMPA receptor (unknown origin); set-up: species or system Homo sapiens
[24] = target: T3, Aryl hydrocarbon receptor (Homo sapiens, UniProt P35869); test: Activation of AHR (unknown origin)
T3 sequence (P35869 whole entry): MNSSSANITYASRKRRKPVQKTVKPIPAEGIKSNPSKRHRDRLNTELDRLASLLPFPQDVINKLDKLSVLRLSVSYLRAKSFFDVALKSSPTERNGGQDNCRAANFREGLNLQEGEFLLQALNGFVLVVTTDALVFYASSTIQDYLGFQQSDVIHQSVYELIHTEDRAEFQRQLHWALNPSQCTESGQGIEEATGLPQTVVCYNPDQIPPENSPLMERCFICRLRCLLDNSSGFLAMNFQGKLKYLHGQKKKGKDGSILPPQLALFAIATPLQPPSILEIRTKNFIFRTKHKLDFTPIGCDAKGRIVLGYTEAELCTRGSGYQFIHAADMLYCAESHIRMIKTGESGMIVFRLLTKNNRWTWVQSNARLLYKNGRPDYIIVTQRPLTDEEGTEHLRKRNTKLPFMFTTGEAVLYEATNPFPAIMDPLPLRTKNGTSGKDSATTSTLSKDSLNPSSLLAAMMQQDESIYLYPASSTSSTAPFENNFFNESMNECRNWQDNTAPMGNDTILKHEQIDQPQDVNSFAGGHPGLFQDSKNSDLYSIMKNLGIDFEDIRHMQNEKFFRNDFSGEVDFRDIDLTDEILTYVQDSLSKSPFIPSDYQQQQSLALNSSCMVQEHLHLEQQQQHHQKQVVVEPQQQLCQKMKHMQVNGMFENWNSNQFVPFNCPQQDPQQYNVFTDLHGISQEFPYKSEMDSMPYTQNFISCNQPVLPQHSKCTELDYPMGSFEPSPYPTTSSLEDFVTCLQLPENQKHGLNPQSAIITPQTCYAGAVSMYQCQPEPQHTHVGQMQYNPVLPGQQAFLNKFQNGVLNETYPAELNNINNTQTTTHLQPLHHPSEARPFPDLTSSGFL

T1 sequence (Q9Y2T6 whole entry): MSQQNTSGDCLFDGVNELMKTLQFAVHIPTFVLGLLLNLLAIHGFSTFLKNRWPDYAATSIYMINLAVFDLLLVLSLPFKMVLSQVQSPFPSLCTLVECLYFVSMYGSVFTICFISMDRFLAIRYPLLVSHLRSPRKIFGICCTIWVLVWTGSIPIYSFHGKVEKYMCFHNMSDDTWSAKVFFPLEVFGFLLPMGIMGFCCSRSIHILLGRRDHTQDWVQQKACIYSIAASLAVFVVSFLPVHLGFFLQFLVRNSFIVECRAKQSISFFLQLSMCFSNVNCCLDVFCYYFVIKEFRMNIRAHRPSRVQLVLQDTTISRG

| IC50 [1] [µM] | EC50 [2] [µM] | Activity [3] [%] | Emax [4] [%] | Activity [5] [%] | Emax [6] [%] | EC50 [7] [µM] | inhibition [9] [%] | EC50 [11] [µM] | Emax [13] [%] | SMILES | also measured |
| --- | --- | --- | --- | --- | --- | --- | --- | --- | --- | --- | --- |
| – | – | 13 | – | -5 | – | – | 24 | – | – | O=C(Nc1cccc2c(=O)cc(C(=O)O)oc12)c1ccc(OCC2CC2)cc1 | Activity [8]: 48%; Activity [10]: 10% |
| – | 2.16 | – | 85 | 0 | 104 | 0.346 | -3 | 5.03 | 66 | COc1ccc(C(=O)Nc2cccc3c(=O)cc(C(=O)O)oc23)cc1 | Emax [12]: 115%; EC50 [14]: 0.472 µM |
| 6.2 | 0.991 | – | 94 | 9 | 117 | 0.0305 | – | 4.98 | 64 | COc1ccc(C(=O)Nc2cc(Br)cc3c(=O)cc(C(=O)O)oc23)cn1 | – |
| – | 0.986 | – | 104 | – | 119 | 1.26 | – | 4.84 | 102 | O=C(O)c1cc(=O)c2c(OCC(O)COc3cccc4oc(C(=O)O)cc(=O)c34)cccc2o1 [CROMOLYN SODIUM] | Ki [15]: 0.0008 µM; IC50 [16]: 5 µM |
| – | 3.61 | 13 | 80 | 10 | – | – | 21 | – | – | CCCOc1ccc(C(=O)Nc2cccc3c(=O)cc(C(=O)O)oc23)cc1 | Activity [10]: 4% |
| – | 1.1 | – | 73 | 9 | 91 | 1.66 | 44 | 4.95 | 71 | COc1ccccc1C(=O)Nc1cc(Br)cc2c(=O)cc(C(=O)O)oc12 | – |
| 21.7 | 4.17 | 35 | 81 | 10 | 120 | 0.0111 | – | – | – | COc1ccc(C(=O)Nc2cc(Br)cc3c(=O)cc(C(=O)O)oc23)c(Cl)c1 | Emax [12]: 129%; Ratio IC50/EC50 (Homo sapiens): > 1700; EC50 [14]: 0.0147 µM |

Continued, molecule first:

| SMILES | IC50 [1] [µM] | EC50 [2] [µM] | Activity [3] [%] | Emax [4] [%] | Activity [5] [%] | Emax [6] [%] | EC50 [7] [µM] | inhibition [9] [%] | EC50 [11] [µM] | Emax [13] [%] | also measured |
| --- | --- | --- | --- | --- | --- | --- | --- | --- | --- | --- | --- |
| COc1ccc(C(=O)Nc2cc(Br)cc3c(=O)cc(C(=O)O)oc23)nc1 | 8.92 | 1.54 | 27 | 68 | 4 | 115 | 0.144 | – | – | – | – |
| COc1ccc(C(=O)Nc2cc(Br)cc3c(=O)cc(C(=O)O)oc23)cc1OC | – | 1.3 | – | 106 | -12 | 102 | 0.425 | 45 | 6.4 | 73 | Emax [12]: 101%; EC50 [14]: 0.628 µM |
| O=C(Nc1cccc2c(=O)cc(C(=O)O)oc12)c1ccc2ccccc2n1 | – | – | – | – | -6 | 81 | 1.34 | 31 | 3.59 | 65 | Activity [8]: 41% |
| O=C(Nc1cccc2c(=O)cc(C(=O)O)oc12)c1ccc2ccccc2c1 | 29.1 | – | – | – | 6 | 125 | 4.67 | – | 2.99 | 79 | Activity [8]: 46% |
| COc1ccc(C(=O)Nc2cc(Br)cc3c(=O)cc(C(=O)O)oc23)cc1 | 21.7 | 1.4 | 36 | 88 | 0 | 121 | 0.0121 | – | – | – | Stability [17]: Stable; Stability [18]: Stable; Emax [12]: 136%; Ratio IC50/EC50 (Homo sapiens): > 1700; EC50 [14]: 0.0221 µM; Stability [19]: Stable |
| Nc1cccc2c(=O)cc(C(=O)O)oc12 | – | – | 4 | – | -11 | – | – | 19 | – | – | Activity [8]: 40%; Activity [10]: 2% |
| O=C(O)c1cc(=O)c2ccccc2[nH]1 [TRANSTORINE] | – | 66 | – | – | – | – | 217 | – | – | – | IC50 [20]: 7 µM; IC50 [21]: 2900 µM; IC50 [22]: 15 µM; IC50 [23]: 10 µM; EC50 [24]: 0.3 µM |

Source: ChEMBL document CHEMBL2390920, “8-Benzamidochromen-4-one-2-carboxylic acids: potent and selective agonists for the orphan G protein-coupled receptor GPR35” (J Med Chem, 2013)
